Calls of active or inactive are those of the source.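 Rule for the calls, unless noted: active = NADPH fluorescence slope more negative than the mean of all samples by about 3 SD, 99.7% confidence; inactive = the rest.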
How the values were obtained:
[1] = inhibitors of TNFa-induced NFkB p65 translocation, primary screen, imaging, HUVEC, MLSMR starter and 10KST1 sets (AID 438;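 active = inhibition above 20% together with a positive visual image hit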;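 note: compound added about 3h40 before a 20 min TNFalpha stimulation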;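 for inhibition: signal is the nuclear over cytoplasmic p65 intensity ratio per well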); settings: HUVEC TNFa-induced p65 nuclear translocation; cell count: measured here: nuclei count (cytotoxicity indicator), at 2.08 µM; inhibition: at 2 µM, stronger effect = higher value, 0% TNFa-plus-vehicle, 100% no-TNFa wells
[2] = endothelial E-selectin expression blockers – imaging, HUVEC, immunofluorescence, MLSMR starter and 10KST1 sets, primary screen (AID 487;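 active = visually confirmed hit in the image check and inhibition above 20%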;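 for inhibition: signal is fraction of cell area covered by stained E-selectin grains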;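 for nuclei count: 100% = median nuclei count of all wells on the same plate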); settings: HUVEC TNFalpha-induced E-selectin immunofluorescence imaging, at 2 µM; inhibition: stronger effect = higher value; nuclei count: measured here: cell number, toxicity
[3] = Primary imaging screen for DUSP6 inhibitors that restore phospho-Erk in transfected HeLa cells, chemical complementation (AID 609;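 active = compounds giving at least 50% inhibition in the cell-based MKP-3 phosphatase rescue imaging test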;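 for inhibition: phospho-Erk level distribution per well compared with pooled transfected vehicle control wells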); settings: HeLa MKP-3 transfected, phospho-Erk imaging KS statistic, at 10 µM, cells stimulated with TPA for 15 min
[4] = molecular target: Dual specificity protein phosphatase 6 (Homo sapiens) (UniProt Q16828); assay: as above; settings: HeLa MKP-3 transfected, phospho-Erk imaging KS statistic; at 10 µM; stronger effect = higher value; cells stimulated with TPA for 15 min
Chain of Dual specificity protein phosphatase 6 (Homo sapiens) (Q16828 whole entry, looked up): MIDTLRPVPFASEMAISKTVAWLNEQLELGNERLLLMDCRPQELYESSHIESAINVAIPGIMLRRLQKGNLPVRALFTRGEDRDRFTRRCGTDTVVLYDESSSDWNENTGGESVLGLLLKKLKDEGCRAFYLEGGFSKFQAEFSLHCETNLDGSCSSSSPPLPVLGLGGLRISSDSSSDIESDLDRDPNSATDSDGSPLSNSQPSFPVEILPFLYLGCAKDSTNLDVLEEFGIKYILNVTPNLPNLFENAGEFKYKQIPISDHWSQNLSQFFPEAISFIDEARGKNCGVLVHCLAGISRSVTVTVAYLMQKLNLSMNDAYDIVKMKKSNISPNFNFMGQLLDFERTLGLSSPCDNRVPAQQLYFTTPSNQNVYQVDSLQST

[5] = molecular target: Voltage-gated potassium channel subunit beta-2 (Rattus norvegicus) (UniProt P62483); assay: inhibitors of rat Kvbeta2 reductase activity – biochemical, NADPH fluorescence, primary screen (AID 622;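 active = fluorescence slope higher than the sample average by over 3 SD, cut at about -0.22 in these data, passing the limit was not always enough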;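 note: slope of raw intensity against log time taken from 70 to 1610 s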); settings: recombinant KvBeta, 4-cyanobenzaldehyde reduction, at 10 µM, stronger effect = higher value
Chain of Voltage-gated potassium channel subunit beta-2 (Rattus norvegicus) (P62483 whole entry, looked up): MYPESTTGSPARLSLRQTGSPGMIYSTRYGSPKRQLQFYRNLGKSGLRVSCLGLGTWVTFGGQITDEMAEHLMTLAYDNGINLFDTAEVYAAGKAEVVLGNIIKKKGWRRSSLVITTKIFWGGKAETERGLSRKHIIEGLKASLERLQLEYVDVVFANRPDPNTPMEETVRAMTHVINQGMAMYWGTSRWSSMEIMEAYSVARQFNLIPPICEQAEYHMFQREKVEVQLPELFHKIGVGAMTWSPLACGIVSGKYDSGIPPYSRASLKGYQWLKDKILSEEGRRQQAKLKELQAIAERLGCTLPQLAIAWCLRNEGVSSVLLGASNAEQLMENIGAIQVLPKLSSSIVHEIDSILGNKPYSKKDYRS

[6] = molecular target: Voltage-gated potassium channel subunit beta-2 (Rattus norvegicus) (UniProt P62483); assay: enhancers of rat Kvbeta2 NADPH turnover – biochemical, NADPH fluorescence, primary screen (AID 623); settings: Recombinant KvBeta, NADPH fluorescence decrease slope, 10 min; at 10 µM; stronger effect = lower value;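 note: fluorescence intensity change per second fitted from 20 to 320 s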
[7] = molecular target: Alpha-2C adrenergic receptor (Homo sapiens) (UniProt P18825); assay: compounds altering alpha2C-coupled GIRK flux – cell-based, HEK293 alpha2C/GIRK1/2, thallium flux, primary screen (AID 624;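 active = fluorescence slope after compound addition differing from the mean of all screened samples at 99.7% confidence, in either direction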;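 note: slope of fluorescence ratio to pre-addition baseline per second over 15 to 24 s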); settings: thallium flux BTC fluorescence, at 10 µM, actives lie on both sides
Chain of Alpha-2C adrenergic receptor (Homo sapiens) (P18825 whole entry, looked up): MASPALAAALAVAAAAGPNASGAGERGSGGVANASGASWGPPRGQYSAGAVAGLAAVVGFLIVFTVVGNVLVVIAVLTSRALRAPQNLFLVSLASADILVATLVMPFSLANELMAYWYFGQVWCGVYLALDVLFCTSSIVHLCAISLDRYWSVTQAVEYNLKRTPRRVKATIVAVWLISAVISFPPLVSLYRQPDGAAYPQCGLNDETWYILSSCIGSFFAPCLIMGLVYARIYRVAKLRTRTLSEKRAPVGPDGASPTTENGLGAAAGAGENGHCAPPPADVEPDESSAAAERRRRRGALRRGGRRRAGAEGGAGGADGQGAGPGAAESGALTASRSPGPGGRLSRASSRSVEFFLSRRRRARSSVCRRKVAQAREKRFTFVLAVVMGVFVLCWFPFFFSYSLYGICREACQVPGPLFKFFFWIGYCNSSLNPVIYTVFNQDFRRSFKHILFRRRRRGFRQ

[8] = inhibitors of larval lipid processing in zebrafish, primary screen, whole organism, PED6 fluorescence, gall bladder and intestine (AID 686;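 active = a full or partial loss of lipid-probe fluorescence in the fish gall bladder, intestine or both, judged by eye; inactive = no fluorescence loss, or compound toxic to the fish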;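 note: larvae 5 to 7 days old with five fish per well; signal comes from phospholipase A2 cleavage of quenched PED6 carried via bile; overnight exposure to compound and PED6 before scoring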); settings: Zebrafish larvae PED6 lipid processing, fluorescence scoring; screened at 20 µM (by protocol)
Summary of the method: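 Test system – live zebrafish larvae aged 5-7 days, whole organism · Buffer or medium – E3 fish medium · Reagent – quenched phospholipase substrate PED6, 100 nM final, ingested by larvae · Doses – 20 µM single dose · Incubation – overnight compound and PED6 incubation · Technique – visual fluorescence microscopy scoring of gall bladder, gut · Read-out basis – visual per-well fluorescence inhibition score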

[9] = loss of swimming-algae plug formation – whole organism, Chlamydomonas reinhardtii, WT vs cilia-less mutant, absorbance, 96-well, primary screen (AID 463189;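 active = inhibition at or above 50% relative to wild type and mutant plate controls; inactive = inhibition below 50%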;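 note: 0% = wild type cc124 cells in DMSO and 100% = ciliumless bld1 mutant cells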); settings: Chlamydomonas reinhardtii gravitaxis, OD600 absorbance, 2 days; at 10 µM; stronger effect = higher value
[10] = measured here: cell density z-score
[11] = measured here: nuclear c-Myc green intensity z-score
[12] = measured here: nuclear pErk red intensity z-score, stronger effect = higher value

CSc1nc2sc3c(c2c2nnnn12)CC(C)(C)OC3
cell count [1]: 661
inhibition [1]: -6.7% (inactive)
inhibition [2]: -16.2% (inactive)
nuclei count [2]: 187%
z-score [3, 10]: -1.26
z-score [3, 11]: 1.03
z-score [3, 12]: 0.586
inhibition [4]: -5.89% (inactive)
fluorescence slope [5]: -0.496 (inactive)
NADPH fluorescence slope [6]: -6.6e-05 (inactive)
slope [7]: 0.00446 (inactive)
outcome [8]: inactive
inhibition [9]: 16.5% (inactive)

CN1C2C=C3C(C#N)=C(N)C(C#N)(C#N)[C@@H](c4cccs4)C3C1CC2 (stereo not given in full)
cell count [1]: 494
inhibition [1]: -6.5% (inactive)
inhibition [2]: -7.4% (inactive)
nuclei count [2]: 116%
z-score [3, 10]: 0.352
z-score [3, 11]: -1.56
z-score [3, 12]: 0.939
inhibition [4]: 22.7% (inactive)
fluorescence slope [5]: -0.419 (inactive)
NADPH fluorescence slope [6]: 2.6e-06 (inactive)
slope [7]: 0.00481 (inactive)
outcome [8]: inactive
inhibition [9]: -3.84% (inactive)

CCCCOC(=O)CSc1nc(N)c(C#N)c(-c2ccc(OC)cc2)c1C#N
cell count [1]: 370
inhibition [1]: -0.4% (inactive)
inhibition [2]: -58.5% (inactive)
nuclei count [2]: 99.4%
z-score [3, 10]: -2.23
z-score [3, 11]: 0.0198
z-score [3, 12]: 1.46
inhibition [4]: 3.66% (inactive)
fluorescence slope [5]: -0.52 (inactive)
NADPH fluorescence slope [6]: -6.6e-05 (inactive)
slope [7]: 0.00456 (inactive)
outcome [8]: inactive
inhibition [9]: -17.4% (inactive)

COc1cc(-c2nn3c(COc4ccccc4)nnc3s2)cc(OC)c1OC
cell count [1]: 497
inhibition [1]: -2.1% (inactive)
inhibition [2]: -95% (inactive)
nuclei count [2]: 105%
z-score [3, 10]: -0.725
z-score [3, 11]: 2.38
z-score [3, 12]: 0.000132
inhibition [4]: -4.27% (inactive)
fluorescence slope [5]: -0.417 (inactive)
NADPH fluorescence slope [6]: -1.5e-06 (inactive)
slope [7]: 0.00817 (inactive)
outcome [8]: inactive
inhibition [9]: -11% (inactive)

CC(NC(=O)OC(C)(C)C)C(=O)Oc1ccc2ccc(=O)oc2c1 (stereo not given)
cell count [1]: 566
inhibition [1]: -16.8% (inactive)
inhibition [2]: -178% (inactive)
nuclei count [2]: 183%
z-score [3, 10]: 0.378
z-score [3, 11]: 1.02
z-score [3, 12]: -0.959
inhibition [4]: 28.6% (inactive)
fluorescence slope [5]: -0.0856 (inactive)
NADPH fluorescence slope [6]: -1.3e-05 (inactive)
slope [7]: 0.00547 (inactive)
outcome [8]: inactive
inhibition [9]: 1.2% (inactive)

Cc1cc(=O)[nH]c(SCC(=O)c2ccccc2)c1C#N
cell count [1]: 391
inhibition [1]: -0.9% (inactive)
inhibition [2]: 1.9% (inactive)
nuclei count [2]: 168%
z-score [3, 10]: 2.74
z-score [3, 11]: -1.01
z-score [3, 12]: -0.58
inhibition [4]: 13.4% (inactive)
fluorescence slope [5]: -0.41 (inactive)
NADPH fluorescence slope [6]: -0.000133 (inactive)
slope [7]: 0.00479 (inactive)
outcome [8]: inactive
inhibition [9]: -2.65% (inactive)

CC(C)Oc1ccc(/C(O)=C2/C(=O)C(=O)N(CCN3CCOCC3)C2c2ccccc2)cc1 (stereo not given)
cell count [1]: 564
inhibition [1]: 4.6% (inactive)
inhibition [2]: -21.9% (inactive)
nuclei count [2]: 179%
z-score [3, 10]: -0.496
z-score [3, 11]: -0.0457
z-score [3, 12]: 0.947
inhibition [4]: -1.12% (inactive)
fluorescence slope [5]: -0.338 (inactive)
NADPH fluorescence slope [6]: -1.3e-05 (inactive)
slope [7]: 0.0044 (inactive)
outcome [8]: inactive
inhibition [9]: 0.719% (inactive)

COc1ccc(N(CN2C(=O)C3C4C=CC(C4)C3C2=O)C(=O)c2ccco2)cc1 (stereo not given)
cell count [1]: 541
inhibition [1]: 2.9% (inactive)
inhibition [2]: -74.9% (inactive)
nuclei count [2]: 117%
z-score [3, 10]: -1.56
z-score [3, 11]: 1.43
z-score [3, 12]: 1.11
inhibition [4]: 1.6e-07% (inactive)
fluorescence slope [5]: -0.58 (inactive)
NADPH fluorescence slope [6]: -3.5e-05 (inactive)
slope [7]: 0.00619 (inactive)
outcome [8]: inactive
inhibition [9]: -8.45% (inactive)

CCNc1nc(Oc2ccccc2)nc(OC(C)C(=O)OCC)n1 (stereo not given)
cell count [1]: 674
inhibition [1]: 1.4% (inactive)
inhibition [2]: -19.3% (inactive)
nuclei count [2]: 172%
z-score [3, 10]: -0.682
z-score [3, 11]: -0.0206
z-score [3, 12]: 2.56
inhibition [4]: -2.07% (inactive)
fluorescence slope [5]: -0.532 (inactive)
NADPH fluorescence slope [6]: -6.7e-05 (inactive)
slope [7]: 0.00506 (inactive)
outcome [8]: inactive
inhibition [9]: -3.35% (inactive)

Cc1cc(=O)oc2cc(OCCSCCN3CCOCC3)ccc12
cell count [1]: 382
inhibition [1]: -4.7% (inactive)
inhibition [2]: -171% (inactive)
nuclei count [2]: 162%
z-score [3, 10]: 1.19
z-score [3, 11]: 0.929
z-score [3, 12]: 0.186
inhibition [4]: 15.1% (inactive)
fluorescence slope [5]: -0.358 (inactive)
NADPH fluorescence slope [6]: -6.2e-05 (inactive)
slope [7]: 0.00648 (inactive)
outcome [8]: inactive
inhibition [9]: -5.19% (inactive)

Reference: PubChem BioAssay
